Results on 18 compounds are retold here after ChEMBL document CHEMBL1140584, “Novel potent organoselenium compounds as cytotoxic agents in prostate cancer cells” (Bioorg Med Chem Lett, 2007).

A word on the IC50: it is the point on the concentration scale where inhibition reaches its midpoint. Read a low IC50 as greater potency.

One data set has as its system PC-3. Description: Cytotoxicity against human PC3 cells at 2 to 10 uM by MTT assay. It is filed as functional, cell-based.
Conditions: not given
Put shortly:
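PC-3 cells (ATCC, tumorigenic metastatic prostate cancer) grown in RPMI 1640 with Glutamax, 10% FBS and 1% penicillin–streptomycin. Seeded at 5·10³ cells/well in complete medium and incubated overnight at 37 °C, 5% CO₂ before compound addition. MTT formazan absorbance read at 570 nm. Percentage viable cells relative to untreated controls used to derive IC50.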
On the technique in general: Tetrazolium dyes change colour on reduction, which living cells bring about.
`CC(C)[Se]/C(=N\C(=O)c1ccccc1)NC(=O)c1ccccc1` registered an IC50 greater than 10 µM. Still for that read-out and setting: the result for `C[Se]/C(=N\C(=O)c1ccc(Cl)nc1)NC(=O)c1ccc(Cl)nc1` reads 9.14 µM; that for `CC(C)[Se]/C(=N\C(=O)c1ccc(Cl)cc1)NC(=O)c1ccc(Cl)cc1`, greater than 10 µM. Still for that read-out and setting: the value for `CS/C(=N\C(=O)c1ccc(Cl)cc1)NC(=O)c1ccc(Cl)cc1` was greater than 10 µM; that for `C[Se](=O)O` [METHYLSELENINIC ACID] was 8.38 µM; that for `C[Se]/C(=N\C(=O)c1ccc(C#N)cc1)NC(=O)c1ccc(C#N)cc1` was greater than 10 µM. Still for that read-out and setting: the result for `C[Se]/C(=N\C(=O)c1ccc(C(C)(C)C)cc1)NC(=O)c1ccc(C(C)(C)C)cc1` reads greater than 10 µM; that for `COc1cc(OC)cc(C(=O)/N=C(/NC(=O)c2cc(OC)cc(OC)c2)[Se]C(C)C)c1`, greater than 10 µM; that for `C[Se]/C(=N\C(=O)c1ccc(Cl)cc1)NC(=O)c1ccc(Cl)cc1`, 7.6 µM.

`CS/C(=N\C(=O)c1ccccc1)NC(=O)c1ccccc1` came in with an IC50 greater than 10 µM. As for `CS/C(=N\C(=O)c1ccc(C)cc1)NC(=O)c1ccc(C)cc1`, the IC50 is greater than 10 µM. The same measure, in the same setting: the result for `COc1cc(OC)cc(C(=O)/N=C(/NC(=O)c2cc(OC)cc(OC)c2)[Se]C)c1` reads 6.5 µM; that for `CC[Se]/C(=N\C(=O)c1ccccc1)NC(=O)c1ccccc1`, greater than 10 µM; that for `CS/C(=N\C(=O)c1cccnc1Cl)NC(=O)c1cccnc1Cl`, greater than 10 µM. Still for that read-out and setting: the result for `C[Se]/C(=N\C(=O)c1ccccc1)NC(=O)c1ccccc1` reads 2.5 µM; that for `C[Se]/C(=N\C(=O)c1ccc(C(F)(F)F)cc1)NC(=O)c1ccc(C(F)(F)F)cc1`, greater than 10 µM. Same read-out and setting: the result for `C[Se]/C(=N\C(=O)c1ccc(C)cc1)NC(=O)c1ccc(C)cc1` reads 1.85 µM; that for `C[Se]/C(=N\C(=O)c1ccc([N+](=O)[O-])cc1)NC(=O)c1ccc([N+](=O)[O-])cc1`, greater than 10 µM.

Test system in another data set: not listed separately
In words: Toxicity against human RWPE1 cells at 2 to 10 uM by MTT assay. In kind it is cell-based, RWPE-1. As to conditions: read-out: LD50 (the source's name). Put shortly: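 Non-tumorigenic human prostate RWPE-1 cells (ATCC) kept in keratinocyte-SFM supplemented with 1% FBS and 1% penicillin–streptomycin. MTT read-out as formazan absorbance at 570 nm. Viability expressed as percentage of untreated control cells and used to derive IC50.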
On to `C[Se]/C(=N\C(=O)c1ccc(Cl)nc1)NC(=O)c1ccc(Cl)nc1`, for which the CC50 was greater than 10 µM. Still for that read-out and setting: the value for `C[Se]/C(=N\C(=O)c1ccccc1)NC(=O)c1ccccc1` was 4.1 µM. On the same count and under the same terms, the value for `C[Se]/C(=N\C(=O)c1ccc(C)cc1)NC(=O)c1ccc(C)cc1` was greater than 10 µM.
